# Experiments:
# Format in all cases: functional
# Staphylococcus aureus [1] = experiment: In vitro antibacterial activity against Staphylococcus aureus; value ranges from 12-25 uM
# Staphylococcus aureus [2] = experiment: In vitro antibacterial activity against Staphylococcus aureus; value ranges from 6-12 uM
# Staphylococcus aureus [3] = experiment: In vitro antibacterial activity against Staphylococcus aureus
# Huh-7 [4] = experiment: Cytotoxic concentration against Huh7 cells at 48 hours in MTT assay; details: Homo sapiens, Huh-7, 48 h
# Enterococcus faecium [5] = experiment: Minimum inhibitory concentration against Enterococcus faecium ATCC 6569
# Pseudomonas aeruginosa = experiment: Minimum inhibitory concentration against Pseudomonas aeruginosa ATCC 25416
# Escherichia coli = experiment: Minimum inhibitory concentration against Escherichia coli ATCC 25922; value ranges from 12-25 uM
# Proteus vulgaris = experiment: Minimum inhibitory concentration against Proteus vulgaris ATCC 8427; value ranges from 12-25 uM
# Staphylococcus aureus [6] = experiment: Minimum inhibitory concentration against Staphylococcus aureus ATCC 13709; value ranges from 3-6 uM
# Streptococcus pyogenes [7] = experiment: Minimum inhibitory concentration against Streptococcus pyogenes ATCC 49399; value ranges from 3-6 uM
# Staphylococcus aureus [8] = experiment: Minimum inhibitory concentration against Staphylococcus aureus ATCC 13709 (+4% BSA); value ranges from 25-50 uM
# Procedure, shortened: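 Same microdilution MIC against S. aureus ATCC 13709, but with 4% bovine serum albumin in the wells. Compound in 0.5% DMSO in water, inoculum about 10³–10⁴ CFU/well, duplicates. Growth was read as A595 after 20–24 h at 37°C against a compound-free control. MIC is reported as the range between full inhibition and viable growth.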
# Klebsiella pneumoniae [9] = experiment: Minimum inhibitory concentration against Klebsiella pneumoniae ATCC 13383; value ranges from 3-6 uM
# Enterococcus faecalis [10] = experiment: Minimum inhibitory concentration against Enterococcus faecalis ATCC 29212; value ranges from 3-6 uM
# Mus musculus [11] = experiment: In vivo antibacterial activity (Staphylococcus aureus) in a lethal murine model at a dose of 75 mg/kg; activity expressed as no. of mice alive/total tested; 7/10
# Mus musculus [12] = experiment: In vivo antibacterial activity (Staphylococcus aureus) in a lethal murine model at a dose of 150 mg/kg; activity expressed as no. of mice alive/total tested; 4/10
# Mus musculus [13] = experiment: In vivo antibacterial activity (Staphylococcus aureus) in a lethal murine model at a dose of 4.6 mg/kg; activity expressed as no. of mice alive/total tested; 3/10
# Mus musculus [14] = experiment: In vivo antibacterial activity (Staphylococcus aureus) in a lethal murine model at a dose of 9.4 mg/kg; activity expressed as no. of mice alive/total tested; 4/10
# Mus musculus [15] = experiment: In vivo antibacterial activity (Staphylococcus aureus) in a lethal murine model at a dose of 18.8 mg/kg; activity expressed as no. of mice alive/total tested; 6/10
# Mus musculus [16] = experiment: In vivo antibacterial activity (Staphylococcus aureus) in a lethal murine model at a dose of 37.6 mg/kg; activity expressed as no. of mice alive/total tested; 6/10
# Staphylococcus aureus [17] = experiment: In vitro antibacterial activity against Staphylococcus aureus; value ranges from 3-6 uM
# Enterococcus faecalis [18] = experiment: Minimum inhibitory concentration against Enterococcus faecalis ATCC 29212; value ranges from 6-12 uM
# Huh-7 [19] = experiment: Cytotoxic concentration against Huh7 cells at 48 hours in MTT assay; value ranges from 50-100 uM; details: Homo sapiens, Huh-7, 48 h
# Enterococcus faecium [20] = experiment: Minimum inhibitory concentration against Enterococcus faecium ATCC 6569; value ranges from 6-12 uM
# Staphylococcus aureus [21] = experiment: In vitro antibacterial activity against Staphylococcus aureus; value ranges from 50-100 uM
# Klebsiella pneumoniae [22] = experiment: Minimum inhibitory concentration against Klebsiella pneumoniae ATCC 13383; value ranges from 6-12 uM
# Streptococcus pyogenes [23] = experiment: Minimum inhibitory concentration against Streptococcus pyogenes ATCC 49399; value ranges from 6-12 uM
# Staphylococcus aureus [24] = experiment: In vitro antibacterial activity against Staphylococcus aureus; value ranges from 25-50 uM
# Mus musculus [25] = experiment: In vivo antibacterial activity (Staphylococcus aureus) in a lethal murine model at a dose of 2 mg/kg; activity expressed as no. of mice alive/total tested; 10/10
smiles,measurement,setting,value
O=C(NCCCNCc1ccccc1OC(F)(F)F)Nc1ccc(C(F)(F)F)cc1,MIC,Staphylococcus aureus [1],25 µM
O=C(NCCCNCc1cc(Br)cc(Br)c1)Nc1cccc(C(F)(F)F)c1,MIC,Staphylococcus aureus [2],12 µM
S=C(NCCCNCc1cc(Br)cc(Br)c1)Nc1ccc(Br)cc1,MIC,Staphylococcus aureus [1],25 µM
S=C(NCCCNCc1cc(Br)cc(Br)c1)Nc1cccc(Cl)c1,MIC,Staphylococcus aureus [2],12 µM
CC(=O)Nc1ccc(CNCCCNC(=O)Nc2ccc(C(F)(F)F)cc2)cc1,MIC,Staphylococcus aureus [3],> 100 µM
O=C(NCCCNCc1cc(Br)cc(Br)c1)Nc1ccc(OC(F)(F)F)cc1,MIC,Staphylococcus aureus [2],12 µM
S=C(NCCCNCc1cc(Br)cc(Br)c1)Nc1cccc(Br)c1,MIC,Staphylococcus aureus [2],12 µM
CN(CCCNC(=O)Nc1ccc(C(F)(F)F)cc1)CCCOc1ccc(Br)cc1Br,CC50,Huh-7 [4],> 100 µM
same,MIC,Enterococcus faecium [5],> 100 µM
same,MIC,Pseudomonas aeruginosa,> 100 µM
same,MIC,Escherichia coli,25 µM
same,MIC,Proteus vulgaris,25 µM
same,MIC,Staphylococcus aureus [6],6 µM
same,MIC,Streptococcus pyogenes [7],6 µM
same,MIC,Staphylococcus aureus [8],50 µM
same,MIC,Klebsiella pneumoniae [9],6 µM
same,MIC,Staphylococcus aureus [2],12 µM
same,MIC,Enterococcus faecalis [10],6 µM
same,No. of animals alive,Mus musculus [11],7
same,No. of animals alive,Mus musculus [12],4
same,No. of animals alive,Mus musculus [13],3
same,No. of animals alive,Mus musculus [14],4
same,No. of animals alive,Mus musculus [15],6
same,No. of animals alive,Mus musculus [16],6
O=C(NCCCNCc1ccc(OC(F)(F)F)cc1)Nc1ccc(C(F)(F)F)cc1,MIC,Staphylococcus aureus [17],6 µM
CCOc1c(Br)cc(Br)cc1CNCCCNC(=O)Nc1ccc(C(F)(F)F)cc1,MIC,Staphylococcus aureus [17],6 µM
same,MIC,Pseudomonas aeruginosa,> 100 µM
same,MIC,Escherichia coli,25 µM
same,MIC,Enterococcus faecalis [18],12 µM
same,MIC,Proteus vulgaris,25 µM
same,MIC,Staphylococcus aureus [6],6 µM
same,MIC,Streptococcus pyogenes [7],6 µM
same,MIC,Staphylococcus aureus [8],50 µM
same,MIC,Klebsiella pneumoniae [9],6 µM
same,CC50,Huh-7 [19],100 µM
same,MIC,Enterococcus faecium [20],12 µM
FC(F)(F)c1ccc(N/C(S)=N/CCCNCc2cc(Br)cc(Br)c2)cc1,MIC,Staphylococcus aureus [2],12 µM
O=C(NCCCNCc1cc(C(F)(F)F)cc(C(F)(F)F)c1)Nc1ccc(C(F)(F)F)cc1,MIC,Staphylococcus aureus [21],100 µM
O=C(NCCCNCc1cccc(-c2ccccc2)c1)Nc1ccc(C(F)(F)F)cc1,MIC,Staphylococcus aureus [2],12 µM
O=C(NCCCNCc1ccc(Cl)c(Cl)c1)Nc1ccc(C(F)(F)F)cc1,MIC,Staphylococcus aureus [17],6 µM
O=C(NCCCNCc1cc(Cl)cc(Cl)c1)Nc1ccc(C(F)(F)F)cc1,MIC,Staphylococcus aureus [2],12 µM
O=C(NCCCNCc1cc(Br)cc(Br)c1)Nc1ccc(C(F)(F)F)cc1,MIC,Staphylococcus aureus [17],6 µM
same,MIC,Enterococcus faecium [5],> 100 µM
same,MIC,Pseudomonas aeruginosa,> 100 µM
same,MIC,Escherichia coli,25 µM
same,MIC,Klebsiella pneumoniae [22],12 µM
same,MIC,Enterococcus faecalis [18],12 µM
same,MIC,Proteus vulgaris,25 µM
same,MIC,Streptococcus pyogenes [23],12 µM
same,MIC,Staphylococcus aureus [6],6 µM
same,MIC,Staphylococcus aureus [8],50 µM
COc1cc(CNCCCNC(=O)Nc2ccc(C(F)(F)F)cc2)cc(OC)c1,MIC,Staphylococcus aureus [21],100 µM
O=C(NCCCNCc1cc(Br)cc(Br)c1)Nc1ccc(Cl)cc1,MIC,Staphylococcus aureus [2],12 µM
COc1ccccc1/N=C(\S)NCCCNCc1cc(Br)cc(Br)c1,MIC,Staphylococcus aureus [3],> 100 µM
COc1ccc(N/C(S)=N/CCCNCc2cc(Br)cc(Br)c2)cc1,MIC,Staphylococcus aureus [24],50 µM
CN[C@H](CC(C)C)C(=O)N[C@H]1C(=O)N[C@@H](CC(N)=O)C(=O)N[C@H]2C(=O)N[C@H]3C(=O)N[C@H](C(=O)N[C@H](C(=O)O)c4cc(O)cc(O)c4-c4cc3ccc4O)[C@H](O)c3ccc(c(Cl)c3)Oc3cc2cc(c3O[C@@H]2O[C@H](CO)[C@@H](O)[C@H](O)[C@H]2O[C@H]2C[C@](C)(N)[C@H](O)[C@H](C)O2)Oc2ccc(cc2Cl)[C@H]1O [VANCOMYCIN],No. of animals alive,Mus musculus [25],10
O=C(NCCCNCc1cc(Br)cc(Br)c1O)Nc1ccc(C(F)(F)F)cc1,MIC,Staphylococcus aureus [3],> 100 µM
S=C(NCCCNCc1cc(Br)cc(Br)c1)Nc1ccc(I)cc1,MIC,Staphylococcus aureus [1],25 µM
O=C(NCCCNCCCOc1ccc(Br)cc1Br)Nc1ccc(C(F)(F)F)cc1,MIC,Staphylococcus aureus [17],6 µM
